Laboratory results: ChEMBL document CHEMBL5303300, “EUbOPEN Chemogenomics Library - Multiplex” (2023)
“And” between values parts separate entries of the source, which are not always exact repeats. Identical values can stand only once.

Experiments:
HEK-293T = assay: Multiplex assay against HEK293T; format: toxicity, cell-based; conditions: human, number of replicates 2
How it was run: (§1)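 Hoechst33342, BioTracker Green Microtubule Cytoskeleton Dye, MitoTracker Red and Annexin V Alexa Fluor 680 were added to live cells at seeding, and imaging on a CQ1 microscope at 37°C and 5% CO2 followed compound addition. Gating by CellPathfinder machine learning separated cells into Hoechst high-intensity objects or normal cells, then normal cells into healthy, pyknosed or fragmented nuclei, then pyknosed cells into mitotic or apoptotic. Per cents of healthy-nucleus cells are reported for the tubulin, mitochondrial-mass and membrane-permeability phenotypes.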

Fibroblast = assay: Multiplex assay against human fibroblast; format: toxicity, cell-based; conditions: number of replicates 2; how it was run: as §1
[1] = 12 h, 1 µM, compound concentration 1 uM
[2] = 12 h, 10 µM, compound concentration 10 uM
[3] = 24 h, 1 µM, compound concentration 1 uM
[4] = 24 h, 10 µM, compound concentration 10 uM
[5] = 48 h, 1 µM, compound concentration 1 uM
[6] = 48 h, 10 µM, compound concentration 10 uM

Structure (SMILES): N[C@@H]1c2cccnc2[C@H](OC(=O)N2CCC(n3c(=O)[nH]c4ncccc43)CC2)CC[C@H]1c1cccc(F)c1F [RIMEGEPANT]
- Population Apoptotic (%) (HEK-293T; [1]): 64% and 44%
- Population Fragmented Nuclei (%) (HEK-293T; [1]): 4% and 5%
- Population Healthy Nuclei (%) (HEK-293T; [1]): 78% and 83%
- Population Hoechst High Intensity Objects (%) (HEK-293T; [1]): 14% and 10%
- Population Membrane Permeable-Phenotype (%) (HEK-293T; [1]): 3% and 1%
- Population Mitochondria Different-Phenotype (%) (HEK-293T; [1]): 18% and 17%
- Population Mitotic Cells (%) (HEK-293T; [1]): 35% and 55%
- Population Normal (%) (HEK-293T; [1]): 85% and 89%
- Population Pyknosed Nuclei (%) (HEK-293T; [1]): 17% and 10%
- Population Tubulin-Different-Phenotype (%) (HEK-293T; [1]): 47%
- Total Cell Count (HEK-293T; [1]): 573 and 694
- Population Apoptotic (%) (HEK-293T; [2]): 40% and 46%
- Population Fragmented Nuclei (%) (HEK-293T; [2]): 4%
- Population Healthy Nuclei (%) (HEK-293T; [2]): 83% and 84%
- Population Hoechst High Intensity Objects (%) (HEK-293T; [2]): 5% and 6%
- Population Membrane Permeable-Phenotype (%) (HEK-293T; [2]): 1% and 4%
- Population Mitochondria Different-Phenotype (%) (HEK-293T; [2]): 49% and 18%
- Population Mitotic Cells (%) (HEK-293T; [2]): 60% and 53%
- Population Normal (%) (HEK-293T; [2]): 94% and 93%
- Population Pyknosed Nuclei (%) (HEK-293T; [2]): 12% and 11%
- Population Tubulin-Different-Phenotype (%) (HEK-293T; [2]): 98% and 82%
- Total Cell Count (HEK-293T; [2]): 526 and 617
- Population Apoptotic (%) (HEK-293T; [3]): 56% and 37%
- Population Fragmented Nuclei (%) (HEK-293T; [3]): 7% and 6%
- Population Healthy Nuclei (%) (HEK-293T; [3]): 75% and 85%
- Population Hoechst High Intensity Objects (%) (HEK-293T; [3]): 11% and 8%
- Population Membrane Permeable-Phenotype (%) (HEK-293T; [3]): 0% and 1%
- Population Mitochondria Different-Phenotype (%) (HEK-293T; [3]): 5% and 4%
- Population Mitotic Cells (%) (HEK-293T; [3]): 43% and 62%
- Population Normal (%) (HEK-293T; [3]): 88% and 91%
- Population Pyknosed Nuclei (%) (HEK-293T; [3]): 17% and 7%
- Population Tubulin-Different-Phenotype (%) (HEK-293T; [3]): 18% and 20%
- Total Cell Count (HEK-293T; [3]): 820 and 1035
- Population Apoptotic (%) (HEK-293T; [4]): 48% and 36%
- Population Fragmented Nuclei (%) (HEK-293T; [4]): 9% and 8%
- Population Healthy Nuclei (%) (HEK-293T; [4]): 84% and 83%
- Population Hoechst High Intensity Objects (%) (HEK-293T; [4]): 8%
- Population Membrane Permeable-Phenotype (%) (HEK-293T; [4]): 5% and 2%
- Population Mitotic Cells (%) (HEK-293T; [4]): 51% and 63%
- Population Normal (%) (HEK-293T; [4]): 91%
- Population Pyknosed Nuclei (%) (HEK-293T; [4]): 6% and 7%
- Population Tubulin-Different-Phenotype (%) (HEK-293T; [4]): 91% and 67%
- Total Cell Count (HEK-293T; [4]): 709 and 978
- Population Apoptotic (%) (HEK-293T; [5]): 26% and 9%
- Population Fragmented Nuclei (%) (HEK-293T; [5]): 12% and 16%
- Population Healthy Nuclei (%) (HEK-293T; [5]): 82% and 80%
- Population Hoechst High Intensity Objects (%) (HEK-293T; [5]): 7% and 8%
- Population Membrane Permeable-Phenotype (%) (HEK-293T; [5]): 4% and 5%
- Population Mitochondria Different-Phenotype (%) (HEK-293T; [5]): 0%
- Population Mitotic Cells (%) (HEK-293T; [5]): 73% and 90%
- Population Normal (%) (HEK-293T; [5]): 92% and 91%
- Population Pyknosed Nuclei (%) (HEK-293T; [5]): 4% and 2%
- Population Tubulin-Different-Phenotype (%) (HEK-293T; [5]): 7% and 8%
- Total Cell Count (HEK-293T; [5]): 2054 and 2768
- Population Apoptotic (%) (HEK-293T; [6]): 34% and 14%
- Population Fragmented Nuclei (%) (HEK-293T; [6]): 14%
- Population Healthy Nuclei (%) (HEK-293T; [6]): 82%
- Population Hoechst High Intensity Objects (%) (HEK-293T; [6]): 8% and 10%
- Population Membrane Permeable-Phenotype (%) (HEK-293T; [6]): 6%
- Population Mitochondria Different-Phenotype (%) (HEK-293T; [6]): 9% and 1%
- Population Mitotic Cells (%) (HEK-293T; [6]): 65% and 85%
- Population Normal (%) (HEK-293T; [6]): 91% and 89%
- Population Pyknosed Nuclei (%) (HEK-293T; [6]): 2% and 3%
- Population Tubulin-Different-Phenotype (%) (HEK-293T; [6]): 83% and 44%
- Total Cell Count (HEK-293T; [6]): 1243 and 2004
- Population Apoptotic (%) (Fibroblast; [1]): 56% and 33%
- Population Fragmented Nuclei (%) (Fibroblast; [1]): 6% and 16%
- Population Healthy Nuclei (%) (Fibroblast; [1]): 56% and 69%
- Population Hoechst High Intensity Objects (%) (Fibroblast; [1]): 0% and 3%
- Population Membrane Permeable-Phenotype (%) (Fibroblast; [1]): 5% and 7%
- Population Mitochondria Different-Phenotype (%) (Fibroblast; [1]): 1% and 0%
- Population Mitotic Cells (%) (Fibroblast; [1]): 43% and 66%
- Population Normal (%) (Fibroblast; [1]): 100% and 96%
- Population Pyknosed Nuclei (%) (Fibroblast; [1]): 37% and 14%
- Population Tubulin-Different-Phenotype (%) (Fibroblast; [1]): 20% and 21%
- Total Cell Count (Fibroblast; [1]): 129 and 236
- Population Apoptotic (%) (Fibroblast; [2]): 47% and 44%
- Population Fragmented Nuclei (%) (Fibroblast; [2]): 14% and 13%
- Population Healthy Nuclei (%) (Fibroblast; [2]): 75%
- Population Hoechst High Intensity Objects (%) (Fibroblast; [2]): 0%
- Population Membrane Permeable-Phenotype (%) (Fibroblast; [2]): 9% and 14%
- Population Mitochondria Different-Phenotype (%) (Fibroblast; [2]): 5% and 4%
- Population Mitotic Cells (%) (Fibroblast; [2]): 52% and 55%
- Population Normal (%) (Fibroblast; [2]): 100%
- Population Pyknosed Nuclei (%) (Fibroblast; [2]): 10% and 11%
- Population Tubulin-Different-Phenotype (%) (Fibroblast; [2]): 61% and 59%
- Total Cell Count (Fibroblast; [2]): 183 and 237
- Population Apoptotic (%) (Fibroblast; [3]): 54% and 32%
- Population Healthy Nuclei (%) (Fibroblast; [3]): 60% and 61%
- Population Hoechst High Intensity Objects (%) (Fibroblast; [3]): 0% and 2%
- Population Membrane Permeable-Phenotype (%) (Fibroblast; [3]): 10% and 1%
- Population Mitochondria Different-Phenotype (%) (Fibroblast; [3]): 0%
- Population Mitotic Cells (%) (Fibroblast; [3]): 45% and 67%
- Population Normal (%) (Fibroblast; [3]): 99% and 97%
- Population Pyknosed Nuclei (%) (Fibroblast; [3]): 35% and 18%
